According to ChEMBL document CHEMBL1130381, “Synthesis and evaluation of trimetoquinol derivatives: novel thromboxane A2/prostaglandin H2 antagonists with diminished beta-adrenergic agonist activity” (J Med Chem, 1997):

Legend:
[1] = organism: Homo sapiens; assay: Inhibitory activity against U-46,619-induced (1 uM) human platelet activation (Serotonin secretion); type: functional
Procedure, shortened: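 Aspirin (1 mM) plus drug for 1 min, then U46619 (0.3–1 μM). Supernatant counted by liquid scintillation. Percent secretion = (sample − unstimulated background cpm)/(total − background cpm) × 100. IC50 taken graphically from log concentration–response plots, given as pIC50.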

[2] = organism: Homo sapiens; assay: Inhibitory activity against U-46,619-induced (1 uM) human platelet activation (aggregation); type: functional
Procedure, shortened: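 Human platelet-rich plasma from volunteers free of medication for at least 10 days, with aspirin (1 mM) to block endogenous prostaglandins. Drug and aspirin preincubated 1 min, then U46619 (0.3–1 μM, minimum concentration giving maximal aggregation) added. Turbidometric aggregation monitored for 4 min. IC50 read graphically from percent response versus log concentration plots, reported as pIC50.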

[3] = target: T1, Thromboxane A2 receptor (Homo sapiens, UniProt P21731); assay: Inhibitory concentration against radioligand [3H]SQ-29,548 (5 nM) binding to TP receptors in human platelets
T1 sequence (P21731 whole entry): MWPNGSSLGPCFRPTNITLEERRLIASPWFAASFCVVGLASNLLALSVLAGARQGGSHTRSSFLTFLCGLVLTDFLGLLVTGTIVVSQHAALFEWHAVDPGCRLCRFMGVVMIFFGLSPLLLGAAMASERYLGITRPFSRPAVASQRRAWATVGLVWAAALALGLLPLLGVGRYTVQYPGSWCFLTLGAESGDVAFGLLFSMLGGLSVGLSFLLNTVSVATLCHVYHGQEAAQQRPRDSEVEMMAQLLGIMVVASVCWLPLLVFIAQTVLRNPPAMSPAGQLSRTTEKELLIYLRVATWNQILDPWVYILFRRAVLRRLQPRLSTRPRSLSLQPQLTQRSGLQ

[4] = target: Beta-2 adrenergic receptor (Cavia porcellus) (UniProt Q8K4Z4)
Sequence of Beta-2 adrenergic receptor (Cavia porcellus) (Q8K4Z4 whole entry, looked up): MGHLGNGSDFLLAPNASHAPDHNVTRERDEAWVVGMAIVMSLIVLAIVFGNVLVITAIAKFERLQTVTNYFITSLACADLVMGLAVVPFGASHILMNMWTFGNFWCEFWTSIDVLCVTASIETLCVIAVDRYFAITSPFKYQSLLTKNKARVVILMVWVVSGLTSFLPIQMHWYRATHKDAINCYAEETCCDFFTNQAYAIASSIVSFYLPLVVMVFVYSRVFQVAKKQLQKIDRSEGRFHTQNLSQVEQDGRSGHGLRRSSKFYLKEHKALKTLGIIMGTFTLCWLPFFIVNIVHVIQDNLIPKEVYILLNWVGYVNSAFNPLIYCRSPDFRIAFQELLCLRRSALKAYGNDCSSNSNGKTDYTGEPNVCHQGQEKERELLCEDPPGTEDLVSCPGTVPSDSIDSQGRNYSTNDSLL

[5] = target: Beta-1 adrenergic receptor (Cavia porcellus) (UniProt B0FL73); conditions: Cardiac atrium
Sequence of Beta-1 adrenergic receptor (Cavia porcellus) (B0FL73 1-467): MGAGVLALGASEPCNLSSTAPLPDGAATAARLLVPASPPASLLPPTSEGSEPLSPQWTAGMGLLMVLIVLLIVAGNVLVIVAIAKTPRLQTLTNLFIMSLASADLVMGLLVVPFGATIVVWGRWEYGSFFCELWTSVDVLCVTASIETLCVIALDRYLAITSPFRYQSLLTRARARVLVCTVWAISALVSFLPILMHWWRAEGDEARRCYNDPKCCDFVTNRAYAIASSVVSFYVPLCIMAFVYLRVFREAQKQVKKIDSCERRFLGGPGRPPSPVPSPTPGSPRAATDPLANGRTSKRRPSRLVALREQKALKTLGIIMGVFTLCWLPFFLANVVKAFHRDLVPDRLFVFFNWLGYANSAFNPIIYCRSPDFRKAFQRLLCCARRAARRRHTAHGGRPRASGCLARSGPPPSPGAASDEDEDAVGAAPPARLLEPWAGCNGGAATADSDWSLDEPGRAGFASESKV

[6] = organism: Homo sapiens; assay: Potency ratio of human platelet aggregation; type: functional

SMILES | IC50 [1] [µM] | IC50 [2] [µM] | IC50 [3] [µM] | Ki [3] [µM] | pD2 [4] | pD2 [5] | Potency ratio [6]
O=[N+]([O-])c1ccc(CC2NCCc3cc(O)c(O)cc32)cc1 (configuration not stated) | 60.3 | 44.7 | 25.1 | 9.55 | 7.49 | 7.26 | –
COc1cc(CC2c3cc(O)c(O)cc3CCN2Cc2ccccc2)cc(OC)c1OC (configuration not stated) | – | – | – | – | – | – | 0.0331
O=[N+]([O-])c1cc(CC2NCCc3cc(O)c(O)cc32)ccc1O (configuration not stated) | 1.12 | 1.26 | 0.871 | 0.339 | 6.55 | 5.91 | –
COc1cc(NC2=NCCc3cc(O)c(O)cc32)cc(OC)c1OC | 204 | 200 | – | – | 3.95 | – | 0.00575
COc1cc(CC2NCCc3cc(O)c(O)cc32)cc(I)c1OC (configuration not stated) | – | – | – | – | – | – | 1.12
Nc1ccc(CC2NCCc3cc(O)c(O)cc32)cc1 (configuration not stated) | 145 | 129 | 89.1 | 34.7 | 6.75 | 6.21 | –
COc1cc(N=C2NCCc3cc(O)c(O)cc32)cc(OC)c1OC | – | – | 275 | 120 | – | – | –
COc1cc(C[C@@H]2NCCc3cc(O)c(O)cc32)cc(OC)c1OC [TRETOQUINOL] | 1.32 | 1.15 | – | – | 7.26 | 7.36 | –
COc1cc(CC2c3cc(O)c(O)cc3CCN2CCc2ccccc2)cc(OC)c1OC (configuration not stated) | 34.7 | 38 | 41.7 | 16.2 | 4.64 | 4.62 | 0.0302
